Laboratory results as given in ChEMBL document CHEMBL1154428, “Cloning, nucleotide sequencing, and analysis of the AcrAB-TolC efflux pump of Enterobacter cloacae and determination of its involvement in antibiotic resistance in a clinical isolate” (2007).
Values after ≈ are worked out from the molar mass of the structure shown.

Experiments:
Enterobacter cloacae [1] = assay: Antibacterial activity against drug-resistant Enterobacter cloacae EcDC64 isolate expressing AcrAB-TolC efflux pump by Etest; type: functional
Enterobacter cloacae [2] = assay: Antibacterial activity against drug-resistant Enterobacter cloacae EcDC64 isolate expressing AcrAB-TolC efflux pump in presence of 20 ug/ml efflux pump inhibitor Phe-Arg-beta-naphthylamide by Etest
Enterobacter cloacae [3] = assay: Antibacterial activity against drug-resistant AcrAB-TolC efflux pump deficient Enterobacter cloacae EcdeltaacrA isolate by Etest; type: functional
Enterobacter cloacae [4] = assay: Antibacterial activity against drug-resistant AcrAB-TolC efflux pump deficient Enterobacter cloacae EcdeltaacrA isolate in presence of 20 ug/ml efflux pump inhibitor Phe-Arg-beta-naphthylamide by Etest; type: functional
Enterobacter cloacae [5] = assay: Antibacterial activity against drug-resistant AcrAB-TolC efflux pump deficient Enterobacter cloacae EcdeltaacrA isolate expressing pAP2 plasmid containing Enterobacter cloacae acrA gene by Etest; type: functional
Enterobacter cloacae [6] = assay: Antibacterial activity against drug-resistant AcrAB-TolC efflux pump deficient Enterobacter cloacae EcdeltaacrA isolate expressing pACYC184 plasmid by Etest; type: functional
Enterobacter cloacae [7] = assay: Antibacterial activity against drug-resistant AcrAB-TolC efflux pump deficient Enterobacter cloacae EcdeltaacrA isolate expressing pAP3 plasmid containing Enterobacter aerogenes acrR gene by Etest; type: functional
Enterobacter cloacae [8] = assay: Antibacterial activity against drug-resistant AcrAB-TolC efflux pump deficient Enterobacter cloacae EcdeltaacrA isolate expressing pBGS18 plasmid by Etest; type: functional
Enterobacter cloacae [9] = assay: Antibacterial activity against drug-resistant Enterobacter cloacae EcDC64 isolate expressing AcrAB-TolC efflux pump by standard disk diffusion method; type: functional
In short: (§1)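 Standard disk diffusion on Mueller-Hinton agar with telithromycin, fusidic acid, novobiocin, nalidixic acid, rifampin and norfloxacin disks. The read-out is the inhibition zone diameter in mm. The acrA-deleted strain was complemented with acrA on pAP-2, and pACYC184 served as the empty vector.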

Enterobacter cloacae [10] = assay: Antibacterial activity against drug-resistant Enterobacter cloacae EcDC64 isolate expressing AcrAB-TolC efflux pump in presence of 20 ug/ml efflux pump inhibitor Phe-Arg-beta-naphthylamide by standard disk diffusion method; type: functional; in short: as §1
Enterobacter cloacae [11] = assay: Antibacterial activity against drug-resistant AcrAB-TolC efflux pump deficient Enterobacter cloacae EcdeltaacrA isolate by standard disk diffusion method; type: functional; in short: as §1
Enterobacter cloacae [12] = assay: Antibacterial activity against drug-resistant AcrAB-TolC efflux pump deficient Enterobacter cloacae EcdeltaacrA isolate in presence of 20 ug/ml efflux pump inhibitor Phe-Arg-beta-naphthylamide by standard disk diffusion method; type: functional; in short: as §1
Enterobacter cloacae [13] = assay: Antibacterial activity against drug-resistant AcrAB-TolC efflux pump deficient Enterobacter cloacae EcdeltaacrA isolate expressing pAP2 plasmid containing Enterobacter cloacae acrA gene by standard disk diffusion method; type: functional; in short: as §1
Enterobacter cloacae [14] = assay: Antibacterial activity against drug-resistant AcrAB-TolC efflux pump deficient Enterobacter cloacae EcdeltaacrA isolate expressing pACYC184 plasmid by standard disk diffusion method; type: functional; in short: as §1
Enterobacter cloacae [15] = assay: Antibacterial activity against drug-resistant Enterobacter cloacae EcDC64 isolate expressing pBGS18 plasmid by standard disk diffusion method
Enterobacter cloacae [16] = assay: Antibacterial activity against drug-resistant Enterobacter cloacae EcDC64 isolate expressing pAP3 plasmid containing Enterobacter aerogenes acrR gene by standard disk diffusion method

| Structure (SMILES) | MIC (Enterobacter cloacae [1]) | MIC (Enterobacter cloacae [2]) | MIC (Enterobacter cloacae [3]) | MIC (Enterobacter cloacae [4]) | MIC (Enterobacter cloacae [5]) | MIC (Enterobacter cloacae [6]) | MIC (Enterobacter cloacae [7]) | MIC (Enterobacter cloacae [8]) | inhibition zone (IZ) (Enterobacter cloacae [9]) | inhibition zone (IZ) (Enterobacter cloacae [10]) | inhibition zone (IZ) (Enterobacter cloacae [11]) | inhibition zone (IZ) (Enterobacter cloacae [12]) | inhibition zone (IZ) (Enterobacter cloacae [13]) | inhibition zone (IZ) (Enterobacter cloacae [14]) | inhibition zone (IZ) (Enterobacter cloacae [15]) | inhibition zone (IZ) (Enterobacter cloacae [16]) |
| --- | --- | --- | --- | --- | --- | --- | --- | --- | --- | --- | --- | --- | --- | --- | --- | --- |
| NCC[C@H](O)C(=O)N[C@@H]1C[C@H](N)[C@@H](O[C@H]2O[C@H](CN)[C@@H](O)[C@H](O)[C@H]2O)[C@H](O)[C@H]1O[C@H]1O[C@H](CO)[C@@H](O)[C@H](N)[C@H]1O [AMIKACIN] | 2 µg/mL (≈ 3.42 µM) | 1.5 µg/mL | 0.5 µg/mL (≈ 0.854 µM) | 0.125 µg/mL | 2 µg/mL (≈ 3.42 µM) | 0.5 µg/mL (≈ 0.854 µM) | 1 µg/mL (≈ 1.71 µM) | 2 µg/mL (≈ 3.42 µM) |  |  |  |  |  |  |  |  |
| CO/N=C(\C(=O)N[C@@H]1C(=O)N2C(C(=O)O)=C(COC(C)=O)CS[C@H]12)c1csc(N)n1 [CEFOTAXIME] | > 256 µg/mL | > 256 µg/mL | > 256 µg/mL | 8 µg/mL | > 256 µg/mL | > 256 µg/mL | > 256 µg/mL | > 256 µg/mL |  |  |  |  |  |  |  |  |
| CO[C@@]1(NC(=O)Cc2cccs2)C(=O)N2C(C(=O)O)=C(COC(N)=O)CS[C@@H]21 [CEFOXITIN] | > 256 µg/mL | > 256 µg/mL | > 256 µg/mL | > 256 µg/mL | > 256 µg/mL | > 256 µg/mL | > 256 µg/mL | > 256 µg/mL |  |  |  |  |  |  |  |  |
| CC(C)(O/N=C(\C(=O)N[C@@H]1C(=O)N2C(C(=O)[O-])=C(C[n+]3ccccc3)CS[C@H]12)c1csc(N)n1)C(=O)O [CEFTAZIDIME] | > 256 µg/mL | > 256 µg/mL | > 256 µg/mL | 16 µg/mL | > 256 µg/mL | > 256 µg/mL | > 256 µg/mL | > 256 µg/mL |  |  |  |  |  |  |  |  |
| CO/N=C(\C(=O)N[C@@H]1C(=O)N2C(C(=O)O)=C(COC(N)=O)CS[C@H]12)c1ccco1 [CEFUROXIME] | > 256 µg/mL | > 256 µg/mL | > 256 µg/mL | 48 µg/mL | > 256 µg/mL | > 256 µg/mL | > 256 µg/mL | > 256 µg/mL |  |  |  |  |  |  |  |  |
| CC(=O)OCC1=C(C(=O)O)N2C(=O)[C@@H](NC(=O)Cc3cccs3)[C@H]2SC1 [CEPHALOTHIN] | > 256 µg/mL | > 256 µg/mL | > 256 µg/mL | > 256 µg/mL | > 256 µg/mL | > 256 µg/mL | > 256 µg/mL | > 256 µg/mL |  |  |  |  |  |  |  |  |
| O=C(N[C@H](CO)[C@H](O)c1ccc([N+](=O)[O-])cc1)C(Cl)Cl [CHLORAMPHENICOL] | 8 µg/mL (≈ 24.8 µM) | 0.25 µg/mL | 0.5 µg/mL (≈ 1.55 µM) | 0.047 µg/mL | > 256 µg/mL | > 256 µg/mL | 1 µg/mL (≈ 3.09 µM) | 8 µg/mL (≈ 24.8 µM) |  |  |  |  |  |  |  |  |
| CCC[C@@H]1C[C@@H](C(=O)N[C@@H]([C@H]2O[C@H](SC)[C@H](O)[C@@H](O)[C@H]2O)[C@H](C)Cl)N(C)C1 [CLINDAMYCIN] | > 256 µg/mL | 6 µg/mL | 2 µg/mL (≈ 4.71 µM) | 1 µg/mL | > 256 µg/mL | 4 µg/mL (≈ 9.41 µM) | 32 µg/mL (≈ 75.3 µM) | > 256 µg/mL |  |  |  |  |  |  |  |  |
| CC[C@H]1OC(=O)[C@H](C)[C@@H](O[C@H]2C[C@@](C)(OC)[C@@H](O)[C@H](C)O2)[C@H](C)[C@@H](O[C@@H]2O[C@H](C)C[C@H](N(C)C)[C@H]2O)[C@](C)(O)C[C@@H](C)C(=O)[C@H](C)[C@@H](O)[C@]1(C)O [ERYTHROMYCIN] | > 256 µg/mL | 1 µg/mL | 12 µg/mL (≈ 16.4 µM) | 0.094 µg/mL | 128 µg/mL (≈ 174 µM) | 16 µg/mL (≈ 21.8 µM) | 48 µg/mL (≈ 65.4 µM) | > 256 µg/mL |  |  |  |  |  |  |  |  |
| CC(=O)O[C@H]1C[C@@]2(C)[C@@H](C[C@@H](O)[C@H]3[C@@]4(C)CC[C@@H](O)[C@@H](C)[C@@H]4CC[C@@]32C)/C1=C(\CCC=C(C)C)C(=O)O [FUSIDIC ACID] |  |  |  |  |  |  |  |  | 0 mm | >40 mm | 0 mm | 26 mm | 0 mm | 0 mm | 0 mm | 0 mm |
| CC(=O)NC[C@H]1CN(c2ccc(N3CCOCC3)c(F)c2)C(=O)O1 [LINEZOLID] | > 256 µg/mL | 4 µg/mL | 8 µg/mL (≈ 23.7 µM) | 0.5 µg/mL | > 256 µg/mL | 4 µg/mL (≈ 11.9 µM) | > 256 µg/mL | > 256 µg/mL |  |  |  |  |  |  |  |  |
| CCn1cc(C(=O)O)c(=O)c2ccc(C)nc21 [NALIDIXIC ACID] |  |  |  |  |  |  |  |  | 24 mm | 27 mm | 33 mm | 40 mm | 12 mm | 30 mm | 21 mm | 29 mm |
| CCn1cc(C(=O)O)c(=O)c2cc(F)c(N3CCNCC3)cc21 [NORFLOXACIN] |  |  |  |  |  |  |  |  | 26 mm | 40 mm | 40 mm | 42 mm | 24 mm | 38 mm | 27 mm | 35 mm |
| CO[C@@H]1[C@@H](OC(N)=O)[C@@H](O)[C@H](Oc2ccc3c(O)c(NC(=O)c4ccc(O)c(CC=C(C)C)c4)c(=O)oc3c2C)OC1(C)C [NOVOBIOCIN] |  |  |  |  |  |  |  |  | 0 mm | 20 mm | 16 mm | 22 mm | 0 mm | 14 mm | 0 mm | 0 mm |
| Cc1onc(-c2ccccc2)c1C(=O)N[C@@H]1C(=O)N2[C@@H]1SC(C)(C)[C@@H]2C(=O)O [OXACILLIN] | > 256 µg/mL | 48 µg/mL | 96 µg/mL (≈ 239 µM) | 4 µg/mL | > 256 µg/mL | > 256 µg/mL | > 256 µg/mL | > 256 µg/mL |  |  |  |  |  |  |  |  |
| CCN1CCN(C(=O)N[C@@H](C(=O)N[C@@H]2C(=O)N3[C@@H]2SC(C)(C)[C@@H]3C(=O)O)c2ccccc2)C(=O)C1=O [PIPERACILLIN] | > 256 µg/mL | 192 µg/mL | 192 µg/mL (≈ 371 µM) | 6 µg/mL | > 256 µg/mL | > 256 µg/mL | 96 µg/mL (≈ 185 µM) | > 256 µg/mL |  |  |  |  |  |  |  |  |
| CO[C@H]1/C=C/O[C@@]2(C)Oc3c(C)c(O)c4c(O)c(c(/C=N/N5CCN(C)CC5)c(O)c4c3C2=O)NC(=O)/C(C)=C\C=C\[C@H](C)[C@H](O)[C@@H](C)[C@@H](O)[C@@H](C)[C@H](OC(C)=O)[C@@H]1C [RIFAMPIN] |  |  |  |  |  |  |  |  | 0 mm | 26 mm | 13 mm | 28 mm | 0 mm | 8 mm | 10 mm | 10 mm |
| CN(C)[C@@H]1C(O)=C(C(N)=O)C(=O)[C@@]2(O)C(O)=C3C(=O)c4c(O)cccc4[C@@](C)(O)[C@H]3C[C@@H]12 [TETRACYCLINE] | > 256 µg/mL | 64 µg/mL | 64 µg/mL (≈ 144 µM) | 1.5 µg/mL | > 256 µg/mL | 64 µg/mL (≈ 144 µM) | 192 µg/mL (≈ 432 µM) | > 256 µg/mL |  |  |  |  |  |  |  |  |
| CN(C)c1cc(NC(=O)CNC(C)(C)C)c(O)c2c1C[C@H]1C[C@H]3[C@H](N(C)C)C(O)=C(C(N)=O)C(=O)[C@@]3(O)C(O)=C1C2=O [TIGECYCLINE] | 0.75 µg/mL (≈ 1.28 µM) | 0.125 µg/mL | 0.125 µg/mL (≈ 0.213 µM) | 0.064 µg/mL | 0.75 µg/mL (≈ 1.28 µM) | 0.5 µg/mL (≈ 0.854 µM) | 0.19 µg/mL (≈ 0.324 µM) | 0.38 µg/mL (≈ 0.649 µM) |  |  |  |  |  |  |  |  |
| NC[C@H]1O[C@H](O[C@H]2[C@H](O)[C@@H](O[C@H]3O[C@H](CO)[C@@H](O)[C@H](N)[C@H]3O)[C@H](N)C[C@@H]2N)[C@H](N)C[C@@H]1O [TOBRAMYCIN] | 1.5 µg/mL (≈ 3.21 µM) | 0.5 µg/mL | 0.125 µg/mL (≈ 0.267 µM) | 0.047 µg/mL | 1.5 µg/mL (≈ 3.21 µM) | 0.25 µg/mL (≈ 0.535 µM) | 0.38 µg/mL (≈ 0.813 µM) | 1 µg/mL (≈ 2.14 µM) |  |  |  |  |  |  |  |  |
